What follows are compounds tested on Eimeria tenella (assay: Anticoccidial activity (percent reduction in oocyst production) against Eimeria tenella in white leghorn chickens at 100 ppm).
Format: functional
Parameters: scale not given: the % may be the effect or the level left
Procedure, shortened: (§1)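 White Leghorn chicks were acclimated, then at 3 days old sorted by weight and randomized to medicated or control diets. There were one or two replicates of two birds per treatment. After 24 h of premedication, one bird per replicate got E. acervulina and the other E. tenella, both drug-sensitive laboratory strains. Inocula were sporulated oocysts in tap water, 0.25 mL per bird, giving low-to-moderate infection.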

SMILES | Activity
CN1CCC(c2cc(-c3ccccn3)c(-c3ccc(F)cc3)[nH]2)CC1 | <50%
CN1CCC(c2cc(-c3ccncc3)c(-c3ccc(F)c(Cl)c3)[nH]2)CC1 | >=80%
CN1CCC(c2cc(-c3ccncc3)c(-c3ccc(F)c(Br)c3)[nH]2)CC1 | <50%
CN1CCC(c2[nH]c(-c3ccc(F)cc3)c(-c3ccncc3)c2Br)CC1 | <50%
Cc1cnccc1-c1cc(C2CCN(C)CC2)[nH]c1-c1ccc(F)cc1 | <50%
CN1CCC(c2cc(-c3cccnc3)c(-c3ccc(F)cc3)[nH]2)CC1 | <50%
CN1CCC(c2cc(-c3ccncc3)c(-c3ccc(F)cc3)nn2)CC1 | <50%
Cc1c(C2CCN(C)CC2)[nH]c(-c2ccc(F)cc2)c1-c1ccncc1 | <50%
NCCCN1CCC(c2cc(-c3ccncc3)c(-c3ccc(F)cc3)[nH]2)CC1 | <50%
Cc1cc(-c2cc(C3CCN(C)CC3)[nH]c2-c2ccc(F)cc2)on1 | <50%

What follows are compounds tested against cGMP-dependent protein kinase (Eimeria tenella, UniProt Q8MMZ8) (assay: In vitro inhibition of Eimeria tenella cGMP-dependent protein kinase).
Chain of cGMP-dependent protein kinase (Q8MMZ8 whole entry): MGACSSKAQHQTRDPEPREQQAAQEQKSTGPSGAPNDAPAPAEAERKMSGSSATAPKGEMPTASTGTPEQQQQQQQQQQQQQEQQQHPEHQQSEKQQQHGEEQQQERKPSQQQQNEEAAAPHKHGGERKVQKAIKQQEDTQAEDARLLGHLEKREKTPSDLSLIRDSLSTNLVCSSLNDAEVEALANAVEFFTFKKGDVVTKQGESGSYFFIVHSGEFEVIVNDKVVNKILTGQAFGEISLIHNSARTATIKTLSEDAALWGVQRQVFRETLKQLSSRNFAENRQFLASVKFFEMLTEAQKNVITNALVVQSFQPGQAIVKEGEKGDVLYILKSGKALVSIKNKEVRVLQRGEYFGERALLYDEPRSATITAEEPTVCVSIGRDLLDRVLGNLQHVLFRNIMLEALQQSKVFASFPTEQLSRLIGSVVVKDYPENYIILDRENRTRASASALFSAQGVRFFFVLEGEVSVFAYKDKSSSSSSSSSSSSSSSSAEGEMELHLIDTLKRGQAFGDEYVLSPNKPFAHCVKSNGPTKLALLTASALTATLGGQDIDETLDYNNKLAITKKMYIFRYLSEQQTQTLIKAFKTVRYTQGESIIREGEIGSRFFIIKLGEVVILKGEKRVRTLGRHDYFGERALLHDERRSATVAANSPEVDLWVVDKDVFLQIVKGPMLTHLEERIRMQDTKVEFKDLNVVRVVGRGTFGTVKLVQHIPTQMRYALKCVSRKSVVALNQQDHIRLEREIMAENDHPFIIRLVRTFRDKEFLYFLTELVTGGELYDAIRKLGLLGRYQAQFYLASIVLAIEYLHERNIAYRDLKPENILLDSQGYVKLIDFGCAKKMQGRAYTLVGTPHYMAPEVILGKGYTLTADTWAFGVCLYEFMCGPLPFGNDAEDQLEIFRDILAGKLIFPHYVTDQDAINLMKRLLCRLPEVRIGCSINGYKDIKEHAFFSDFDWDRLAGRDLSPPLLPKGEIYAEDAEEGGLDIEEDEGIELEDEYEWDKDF

IC50 | SMILES
23.6 nM | CN1CCC(c2cc(-c3ccccn3)c(-c3ccc(F)cc3)[nH]2)CC1
0.44 nM | CN1CCC(c2cc(-c3ccncc3)c(-c3ccc(F)c(Cl)c3)[nH]2)CC1
0.15 nM | CN1CCC(c2cc(-c3ccncc3)c(-c3ccc(F)c(Br)c3)[nH]2)CC1
1.2 nM | CN1CCC(c2[nH]c(-c3ccc(F)cc3)c(-c3ccncc3)c2Br)CC1
1.7 nM | Cc1cnccc1-c1cc(C2CCN(C)CC2)[nH]c1-c1ccc(F)cc1
11.7 nM | CN1CCC(c2cc(-c3cccnc3)c(-c3ccc(F)cc3)[nH]2)CC1
1000 nM | CN1CCC(c2cc(-c3ccncc3)c(-c3ccc(F)cc3)nn2)CC1
1 nM | Cc1c(C2CCN(C)CC2)[nH]c(-c2ccc(F)cc2)c1-c1ccncc1
0.046 nM | NCCCN1CCC(c2cc(-c3ccncc3)c(-c3ccc(F)cc3)[nH]2)CC1
> 1000 nM | Cc1cc(-c2cc(C3CCN(C)CC3)[nH]c2-c2ccc(F)cc2)on1

These compounds were tested on Eimeria acervulina (assay: Anticoccidial activity (percent reduction in oocyst production) against Eimeria acervulina in white leghorn chickens at 100 ppm).
Format: functional
Parameters: scale not given: the % may be the effect or the level left
Procedure, shortened: as §1

SMILES | Activity
CN1CCC(c2cc(-c3ccccn3)c(-c3ccc(F)cc3)[nH]2)CC1 | <50%
CN1CCC(c2cc(-c3ccncc3)c(-c3ccc(F)c(Br)c3)[nH]2)CC1 | <50%
CN1CCC(c2[nH]c(-c3ccc(F)cc3)c(-c3ccncc3)c2Br)CC1 | <50%
Cc1cnccc1-c1cc(C2CCN(C)CC2)[nH]c1-c1ccc(F)cc1 | <50%
CN1CCC(c2cc(-c3ccncc3)c(-c3ccc(F)cc3)nn2)CC1 | <50%
Cc1c(C2CCN(C)CC2)[nH]c(-c2ccc(F)cc2)c1-c1ccncc1 | <50%
NCCCN1CCC(c2cc(-c3ccncc3)c(-c3ccc(F)cc3)[nH]2)CC1 | <50%
Cc1cc(-c2cc(C3CCN(C)CC3)[nH]c2-c2ccc(F)cc2)on1 | <50%

— ChEMBL document CHEMBL1140243, “Synthesis and SAR of 2,3-diarylpyrrole inhibitors of parasite cGMP-dependent protein kinase as novel anticoccidial agents” (Bioorg Med Chem Lett, 2005)
